The values below come from the RNAGym collection of RNA variant scans (doi:10.1038/nmeth.2970).

A word on the Kd: it is the concentration at which binding is half-saturated.

The labels stand for the following.
B1: NELF-E aptamer (parent)
chain: CCCAACGACUGCCGAGCGAGAUUACGCUUGAGCGCCCCACUGAGGAUGCCCACGGGCGAUUGGGGCACGG

The variants in this data set derive from B1. As to the kind of experiment: HiTS-RAP. To be noted: with NELF-E (Drosophila). Put shortly:
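Aptamer DNA templates bearing a T7 promoter and a ter site were sequenced on an Illumina GAIIx flowcell. T7 RNA polymerase then transcribed them in situ, and GST-Tus halted transcription over 30 minutes at 37°C. After a 30-minute room-temperature equilibration with NELF-E-mOrange at 0.064 to 1000 nM in HEPES binding buffer, clusters were imaged, using only the first binding curve. Intensities normalised to sequencing intensity were averaged per sequence and fitted with weighted Hill fits to give Kd, retaining only fits whose variance stayed under 1,000,000.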
Take CCCAACGACUGCCGAGCGAGAUUACGCUGGAGCGCCCCACUGAGGAUGCCCACGGGCGAUUGGGGCGCGG: the Kd was determined as 5.86 nM.
Consider CCCAACGACUGCCGAGCGAGAUUACGCUGGAGCGCCCCACUGAGGAUGCCCACGGGCGAUUGGGGCUCGG, for which the Kd is 6.79 nM.
On to CCCAACGACUGCCGAGCGAGAUUACGCUGGAGCGCCCUACUGAGGAUGCCCACGGGCGAUUGGGGCACGG, for which the Kd was found to be 8.13 nM.
Regarding CCCAACGACUGCCGAGCGAGAUUACGCUGGAGCGCCCCACUGGGGAUGCCCACGGGCGAUUGGGGCACGG, the Kd came out at 14 nM.
The same measure for CCCAACGACUGCCGAGCGAGAUUACGCUGGAGCGCCCCACUGUGGAUGCCCACGGGCGAUUGGGGCACGG: 44 nM.
Next, CCCAACGACUGCCGAGCGAGAUUACGCCUGAGCGCCCCACUGAGGAUGCCCUCGGGCGAUUGGGGCACGG: 32.7 nM; CCCAACGACUGCCGAGCGAGAUUACGCUGGAGCGCCCCACUGAGGAUGCCCGCGGGCGAUUGGGGCACGG: 4.39 nM; CCCAACGACUGCCGAGCGAGAUUACGCUGGAGCGCCCCACUGAGGAUGCCCUCGGGCGAUUGGGGCACGG: 15.5 nM.
As for CCCAACGACUGCCGAGCGAGAUUACGCUGGAGCGCGCCACUGAGGAUGCCCACGGGCGAUUGGGGCACGG, the Kd was found to be 8.06 nM.
For CCCAACGACUGCCGAGCGAGAUUACGCUGGAGCGCUCCACUGAGGAUGCCCACGGGCGAUUGGGGCACGG, the Kd amounted to 9.64 nM.
Next, CCCAACGACUGCCGAGCGAGAUUACGCGUGAGCGCCCCACGGAGGAUGCCCACGGGCGAUUGGGGCACGG: 5.18 nM.
CCCAACGACUGCCGAGCGAGAUUACGCUAGAGCGCCCCACUGAGGAUGCCCACGGGCGAUUGGGGCUCGG: the Kd was 5.96 nM.
Take CCCAACGACUGCCGAGCGAGAUUACGCGUGAGCGCCCCACUGAGGAUGCCCACGGGCGAUUGGGGCACGG: the Kd came out at 6.24 nM.
For the variant CCCAACGACUGCCGAGCGAGAUUACGCCUGAGCGCCCCACUGAGGAUGCCCACGGGCGAUUGGGGCACGG, the Kd worked out at 8.26 nM.
The same measure for CCCAACGACUGCCGAGCGAGAUUACGCAUGAGCGCCCCACUGAGGAUGCCCACGGGCGAUUGGGGCACGG: 4.43 nM.
The same measure for CCCAACGACUGCCGAGCGAGAUUACGCCUGAGCGCCCCACUGAGGAUGCCCACGGGCGAUAGGGGCACGG: 43.5 nM.
For CCCAACGACUGCCGAGCGAGAUUACGCUGGAGCGCCCCACUGAGGAUGCCCAGGGGCGAUUGGGGCACGG, the equilibrium dissociation constant (Kd) is 5.71 nM.
The same measure for CCCAACGACUGCCGAGCGAGAUUACGCUGGAGCGCCCCACUGAGGAUGCCCAUGGGCGAUUGGGGCACGG: 3.72 nM; for CCCAACGACUGCCGAGCGAGAUUACGCUGGUGCGCCCCACUGAGGAUGCCCACGGGCGAUUGGGGCACGG: 6.06 nM.
The same measure for CCCAACGACUGCCGAGCGAGAUUACGCUGGGGCGCCCCACUGAGGAUGCCCACGGGCGAUUGGGGCACGG: 6.61 nM; for CCCAACGACUGCCGAGCGAGAUUACGCUGGAGCGCCCCACUGAGGAUGCCCACGGGUGAUUGGGGCACGG: 5.61 nM; for CCCAACGACUGCCGAGCGAGAUUACGCUCGAGCGCCCCACUGAGGAUGCCCACGGGCGAUUGGGGCUCGG: 5.08 nM.
CCCAACGACUGCCGAGCGAGAUUACGCUGGAGCGCCCCGCUGAGGAUGCCCACGGGCGAUUGGGGCACGG: the Kd is 7.69 nM.
Consider CCCAACGACUGCCGAGCGAGAUUACGCUGGAGCGCCCCUCUGAGGAUGCCCACGGGCGAUUGGGGCACGG, for which the dissociation constant Kd worked out at 26.4 nM.
Regarding CCCAACGACUGCCGAGCGAGAUUACGCUGGAGCGCCCCCCUGAGGAUGCCCACGGGCGAUUGGGGCACGG, the Kd amounted to 24.7 nM.
With CCCAACGACUGCCGAGCGAGAUUACGCUCGAGCGCCCCACUGUGGAUGCCCACGGGCGAUUGGGGCACGG, the Kd amounted to 43.4 nM.
For CCCAACGACUGCCGAGCGAGAUUACGCUGAAGCGCCCCACUGAGGAUGCCCACGGGCGAUUGGGGCACGG, the Kd was 5.05 nM.
Next, CCCAACGACUGCCGAGCGAGAUUACGCUGCAGCGCCCCACUGAGGAUGCCCACGGGCGAUUGGGGCACGG: 5.14 nM.
Next, CCCAACGACUGCCGAGCGAGAUUACGUUUGAGCGCCCCACUGAGGAUGCCCACGGGCGAUUGGGGCACGG: 4.14 nM.
The same measure for CCCAACGACUGCCGAGCGAGAUUACGGUUGAGCGCCCCACUGAGGAUGCCCACGGGCGAUUGGGGCACGG: 5.01 nM; for CCCAACGACUGCCGAGCGAGAUUACGAUUGAGCGCCCCACUGAGGAUGCCCACGGGCGAUUGGGGCACGG: 4.28 nM.
In the case of CCCAACGACUGCCGAGCGAGAUUACGCUAGAGCGCCUCACUGAGGAUGCCCACGGGCGAUUGGGGCACGG, the Kd was determined as 7.5 nM.
The same measure for CCCAACGACUGCCGAGCGAGAUUACGUUGGAGCGCCCCACUGAGGAUGCCCACGGGCGAUUGGGGCACGG: 4.7 nM; for CCCAACGACUGCCGAGCGAGAUUACGCUGGAGCGCCCCACUGAGGAUGCCCACGGGCGAUUGGGGUACGG: 4.32 nM.
Next, CCCAACGACUGCCGAGCGAGAUUACGCCGGAGCGCCCCACUGAGGAUGCCCACGGGCGAUUGGGGCACGG: 8.69 nM; CCCAACGACUGCCGAGCGAGAUUACGCUCGAGCGCCCCACGGAGGAUGCCCACGGGCGAUUGGGGCACGG: 5.09 nM; CCCAACGACUGCCGAGCGAGAUUACGCUCGAGCGCUCCACUGAGGAUGCCCACGGGCGAUUGGGGCACGG: 6 nM.
With CCCAACGACUGCCGAGCGAGAUUACGCCUGAGCGCCCCACCGAGGAUGCCCACGGGCGAUUGGGGCACGG, the dissociation constant (Kd) came to 98.6 nM.
